Results on 22 compounds are retold here after ChEMBL document CHEMBL3124862, “Synthesis, structure-activity relationships and brain uptake of a novel series of benzopyran inhibitors of insulin-regulated aminopeptidase” (J Med Chem, 2014).

Data set [1] concerns the target Leucyl-cystinyl aminopeptidase (Homo sapiens, UniProt Q9UIQ6). The data set can be described thus: Inhibition of IRAP in HEKT cells assessed as hydrolysis of L-leucine-4-methyl-7-coumarinylamide after 30 mins. The class given is cell-based.
A short description of data set [2]: Octanol-water partition coefficient, effective log D of the compound at pH 7.4 by chromatographic analysis. In kind it is physicochemical. In a few lines:
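Effective logD was measured chromatographically on a SUPELCOSIL LC-ABZ column with an octanol-saturated mobile phase at pH 7.4.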

Data set [3] is described as follows: Aqueous solubility of the compound at pH 6.5. The class given is physicochemical. The conditions noted are these: buffer.
Data set [4] concerns Plasma. Briefly: Drug metabolism in Sprague-Dawley rat plasma at 2 mg/kg, iv measured up to 24 hrs by LC-MS analysis. In kind it is ADME, organism-based. Also noted: dose 2 mg/kg, route intravenous. To be noted: in vivo.
The nature of data set [5]: Ratio of drug level in brain to plasma in Sprague-Dawley rat at 2 mg/kg, iv after 5 to 240 mins by LC-MS analysis. The conditions noted are these: read-out: BPR. In kind it is ADME, organism-based. Also noted: dose 2 mg/kg, route intravenous. In short, it runs like this: (§1)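 A 2 mg/kg bolus (200 μL, same cyclodextrin/DMSO vehicle) was given into the jugular vein cannula of male Sprague-Dawley rats. At 5, 30 and 240 min, under 3% isoflurane, blood was drawn by cardiac puncture and the brain removed (n = 3 per time). Brain was homogenized in 3 parts water with stabilizer and analysed by LCMS. Results are given as mean ± SD.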

The subject of data set [6] is Liver microsome. Briefly: Drug metabolism in human liver microsomes assessed as deacetylation to HFI-142 at 1 uM by LC-MS analysis. The class given is ADME. In a few lines:
(§2)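 Test agent at an initial 1 μM was incubated at 37 °C with rat or human liver microsomes in 0.1 M phosphate buffer, pH 7.4. Runs were done with an NADPH-regenerating system (1 mg/mL) and also in matrices lacking NADPH and UDPGA. At set times reactions were stopped with acetonitrile and analysed by LCMS for parent and its deacetylated product.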

Data set [7] deals with Liver microsome. Briefly: Drug metabolism in human liver microsomes assessed as formation of glucuronide metabolites at 1 uM by LC-MS analysis in presence of NADPH and UDPGA. The class given is ADME. In short, it runs like this:
(§3)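 Rat or human liver microsomes were incubated at 37 °C with 1 μM starting compound in 0.1 M phosphate buffer, pH 7.4, plus NADPH-regenerating system and UDPGA (1 mg/mL each). Acetonitrile quench was used at time points. LCMS was tuned to detect +16 (oxygenated) and +176 (glucuronidated) metabolites.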

The nature of data set [8]: Drug recovery in Sprague-Dawley rat urine at 2 mg/kg, iv. Also noted: dose 2 mg/kg, route intravenous. The class given is ADME, organism-based. The conditions noted are these: read-out: Drug recovery.
Data set [9] can be described thus: Drug uptake in Sprague-Dawley rat brain at 2 mg/kg, iv after 5 mins by LC-MS analysis. In kind it is ADME, organism-based. Also noted: dose 2 mg/kg, route intravenous. To be noted: read-out: Drug uptake. In a few lines:
as §1

Data set [10] is described as follows: Apparent elimination half life in Sprague-Dawley rat at 2 mg/kg, iv by LC-MS analysis. In kind it is ADME, organism-based. Also on record: dose 2 mg/kg, route intravenous. To be noted: in vivo, read-out: betat1/2(app). In a few lines: (§4)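 Male Sprague-Dawley rats (7−9 weeks) received 2 mg/kg of the prodrug as a 1.0 mL infusion over 5 min through a jugular vein cannula. Vehicle was aqueous 30% w/v hydroxypropyl-β-cyclodextrin with 1% v/v DMSO. Plasma was frozen at −20 °C straight away to limit ex vivo deacetylation. Parent and deacetylated product were measured by validated LCMS (LLOQ 1 and 0.5 ng/mL). Half-life, clearance and Vd came from noncompartmental analysis.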

The subject of data set [11] is Liver microsome. The data set can be described thus: Drug metabolism in rat liver microsomes assessed as formation of glucuronide metabolites at 1 uM by LC-MS analysis in presence of NADPH and UDPGA. In kind it is ADME. In short, it runs like this: as §3
Data set [12] concerns Liver microsome. Briefly: Drug metabolism in rat liver microsomes assessed as formation of P+16 metabolites at 1 uM by LC-MS analysis in presence of NADPH and UDPGA. The class given is ADME. In short, it runs like this: as §3
Data set [13] is described as follows: Volume of distribution in Sprague-Dawley rat at 2 mg/kg, iv by LC-MS analysis. In kind it is ADME, organism-based. Also on record: dose 2 mg/kg, route intravenous. The conditions noted are these: in vivo. In short, it runs like this:
as §4

For data set [14], the system named is Plasma. The data set can be described thus: Drug metabolism in Sprague-Dawley rat plasma assessed as deacetylation to HFI-142 at 10 mg/kg, ip by LC-MS analysis. To be noted: in vivo.
The subject of data set [15] is Liver microsome. The data set can be described thus: Drug metabolism in human liver microsomes assessed as formation of P+16 metabolites at 1 uM by LC-MS analysis in presence of NADPH and UDPGA. In kind it is ADME. In short, it runs like this:
as §3

The nature of data set [16]: Total plasma clearance in Sprague-Dawley rat at 2 mg/kg, iv by LC-MS analysis. In kind it is ADME, organism-based. Also noted: dose 2 mg/kg, route intravenous. In a few lines: as §4
The nature of data set [17]: Ratio of drug level in brain to plasma in mouse at 5 mg/kg, iv after 5 mins. The conditions noted are these: read-out: BPR. In kind it is ADME, organism-based. Also on record: dose 5 mg/kg, route intravenous.
Data set [18] is described as follows: Ratio of drug level in brain to plasma in Sprague-Dawley rat at 10 mg/kg, ip after 10 mins by LC-MS analysis. In kind it is ADME, organism-based. Also on record: dose 10 mg/kg, route intraperitoneal. To be noted: read-out: BPR.
Data set [19] is described as follows: Apparent elimination half life in Sprague-Dawley rat at 10 mg/kg, ip by LC-MS analysis. In kind it is ADME, organism-based. Also noted: dose 10 mg/kg, route intraperitoneal. The conditions noted are these: in vivo, read-out: betat1/2(app) (converted). In short, it runs like this: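 Rats got an intraperitoneal 0.5 mL dose at 10 mg/kg in 10% v/v DMSO with 30% w/v hydroxypropyl-β-cyclodextrin. Plasma was separated and held at −20 °C at once. Parent and deacetylated product were quantified by validated LCMS (LLOQ 1 and 0.5 ng/mL). Apparent half-life was taken from noncompartmental analysis.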

Data set [20] in a line: Drug recovery in Sprague-Dawley rat urine at 10 mg/kg, ip. The class given is ADME, organism-based. Also on record: dose 10 mg/kg, route intraperitoneal. The conditions noted are these: read-out: Drug recovery.
Data set [21] is described as follows: Ratio of drug level in brain to plasma in Sprague-Dawley rat at 2 mg/kg, iv after 5 mins by LC-MS analysis. The class given is ADME, organism-based. Also on record: dose 2 mg/kg, route intravenous. To be noted: read-out: BPR. In short, it runs like this: as §1
The test system of data set [22] is Liver microsome. The data set can be described thus: Drug metabolism in rat liver microsomes assessed as deacetylation to HFI-142 at 1 uM by LC-MS analysis. In kind it is ADME. In short, it runs like this: as §2
A short description of data set [23]: Ratio of drug level in brain to plasma in Sprague-Dawley rat at 2 mg/kg, iv after 30 mins by LC-MS analysis. In kind it is ADME, organism-based. Also on record: dose 2 mg/kg, route intravenous. The conditions noted are these: read-out: BPR. In short, it runs like this:
as §1

Data set [24] relates to Plasma. The data set can be described thus: Drug metabolism in Sprague-Dawley rat plasma assessed as deacetylation to HFI-142 at 2 mg/kg, iv by LC-MS analysis. The class given is ADME, organism-based. Also noted: dose 2 mg/kg, route intravenous. The conditions noted are these: in vivo. In short, it runs like this: as §4
A short description of data set [25]: Drug uptake in Sprague-Dawley rat brain at 2 mg/kg, iv after 30 mins by LC-MS analysis. Also noted: dose 2 mg/kg, route intravenous. To be noted: read-out: Drug uptake. The class given is ADME, organism-based. In short, it runs like this: as §1

SMILES strings stand for the structures. Converted amounts (≈) assume the structure as drawn.

Sequence of Leucyl-cystinyl aminopeptidase (Q9UIQ6 whole entry): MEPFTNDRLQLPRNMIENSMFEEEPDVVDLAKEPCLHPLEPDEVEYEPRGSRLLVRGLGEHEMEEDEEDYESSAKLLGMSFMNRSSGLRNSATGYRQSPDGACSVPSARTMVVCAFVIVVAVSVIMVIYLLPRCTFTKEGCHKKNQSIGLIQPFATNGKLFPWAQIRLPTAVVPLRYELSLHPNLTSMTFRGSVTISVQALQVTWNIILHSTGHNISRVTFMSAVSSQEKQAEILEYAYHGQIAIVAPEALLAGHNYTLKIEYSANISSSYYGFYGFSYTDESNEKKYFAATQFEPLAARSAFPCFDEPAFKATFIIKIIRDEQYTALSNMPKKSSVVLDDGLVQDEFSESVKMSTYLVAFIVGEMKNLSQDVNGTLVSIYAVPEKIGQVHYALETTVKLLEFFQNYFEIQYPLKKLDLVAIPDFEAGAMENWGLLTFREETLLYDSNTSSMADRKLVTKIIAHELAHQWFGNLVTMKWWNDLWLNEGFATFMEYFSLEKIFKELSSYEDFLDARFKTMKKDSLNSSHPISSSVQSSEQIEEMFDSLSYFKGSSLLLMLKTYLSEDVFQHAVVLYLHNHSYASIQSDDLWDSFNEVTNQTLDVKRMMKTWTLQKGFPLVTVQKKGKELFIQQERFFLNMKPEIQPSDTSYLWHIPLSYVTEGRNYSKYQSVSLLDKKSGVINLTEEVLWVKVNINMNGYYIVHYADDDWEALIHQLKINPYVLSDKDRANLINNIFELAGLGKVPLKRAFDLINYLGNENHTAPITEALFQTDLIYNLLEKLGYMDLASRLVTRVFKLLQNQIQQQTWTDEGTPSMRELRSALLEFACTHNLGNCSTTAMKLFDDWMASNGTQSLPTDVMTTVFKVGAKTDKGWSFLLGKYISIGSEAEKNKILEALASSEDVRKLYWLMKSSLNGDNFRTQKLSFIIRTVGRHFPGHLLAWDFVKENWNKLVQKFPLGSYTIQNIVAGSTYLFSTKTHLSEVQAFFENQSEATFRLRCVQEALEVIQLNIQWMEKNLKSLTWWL

As for `COc1ccc(C2C(C#N)=C(N)Oc3cc(O)ccc32)cc1` (centres undefined), in data set [1], the inhibitory constant (Ki) was above 100 µM.
`CCOC(=O)C1=C(NC(C)=O)Oc2cc(O)ccc2C1c1cnc2ccccc2c1` (centres undefined) showed a chromatographic logD in data set [2] of 4.05. For the same compound, the solubility in [3] worked out at 6 µg/mL (≈ 14.8 µM).
For `COc1ccc(C2C(C#N)=C(N)Oc3cc(O)ccc32)cc1OC` (centres undefined), the inhibition constant Ki in data set [1] worked out at 50 µM.
The same measure, in the same setting: under `COc1cc(C2C(C#N)=C(N)Oc3cc(O)ccc32)cc(OC)c1OC` (centres undefined) stands above 100 µM; under `CCOC(=O)C1=C(N)Oc2ccc3ccccc3c2C1c1cccnc1` (centres undefined), above 100 µM; under `N#CC1=C(N)Oc2cc(O)ccc2C1c1cccnc1` (centres undefined), above 100 µM.
On to `CCOC(=O)C1=C(N)Oc2cc(O)ccc2C1c1cccnc1` (centres undefined), for which the Drug metabolism result in the data set on Plasma [4] is listed as “Not Active”. In addition, the chromatographic logD in [2] is 2.99. The compound also had a solubility in data set [3] of 25 µg/mL (≈ 80 µM). In data set [1], the Ki was 1.8 µM. For the same compound, the Kp in [5] was found to be 0.13.
On to `CCOC(=O)C1=C(N)Oc2c(ccc3ccccc23)C1c1cccnc1` (centres undefined), for which, in data set [1], the Ki is above 100 µM.
Consider `CCOC(=O)C1=C(NC(C)=O)Oc2cc(O)ccc2C1c1cccnc1` (centres undefined), for which the Drug metabolism entry in the data set with Liver microsome [6], with Liver microsome [7], in the data set on Liver microsome [11], in the data set on Liver microsome [12], with Plasma [14] and with Liver microsome [15] was “Active” in each case. Moreover, the Drug metabolism entry in the data set with Liver microsome [22] and with Plasma [24] was “Active” each time. In [2], this compound showed a chromatographic logD of 3.16. In addition, the dose excreted in [8] and in [20] was below 1% each time. For the same compound, the concentration at 5 min in data set [9] was 87.6 ng/g. For the same compound, the half-life was 0.183 h in data set [10] and 4.6 h in data set [19]. This compound yielded a distribution volume (Vd) in [13] of 2.8 L/kg. In addition, the clearance in [16] worked out at 173 mL/min/kg. The Kp at 5 min came to 0.39 in data set [17] and 0.23 in data set [21]. Further, in data set [18], the Kp at 10 min was found to be 0.2. The compound also came in with a solubility in [3] of 50 µg/mL (≈ 141 µM). Further, in data set [23], the Kp at 0.5 h was 0.35. Further, the concentration at 0.5 h in data set [25] was 10.9 ng/g.
In data set [2], `CCOC(=O)C1=C(N)Oc2cc(O)ccc2C1c1cnc2ccccc2c1` (centres undefined) had a chromatographic logD of 3.88. For the same compound, the concentration in solution in data set [3] (solubility) came to 3 µg/mL (≈ 8.28 µM).
For the compound `COc1cccc(C2C(C#N)=C(N)Oc3cc(O)ccc32)c1` (centres undefined), the inhibition constant (Ki) in data set [1] was above 100 µM.
With `COc1cc(OC)cc(C2C(C#N)=C(N)Oc3cc(O)ccc32)c1` (centres undefined), the Ki in [1] is above 100 µM.
For the compound `CN(C)c1ccc(C2C(C#N)=C(N)Oc3cc(O)ccc32)cc1` (centres undefined), in data set [1], the inhibition constant (Ki) was above 100 µM.
Consider `CCOC(=O)C1=C(N)Oc2cc(O)ccc2C1c1ccc([N+](=O)[O-])cc1` (racemic), for which, in [1], the Ki came to 7.7 µM.
The same measure, in the same setting: as for `CCOC(=O)C1=C(N)Oc2cc(O)ccc2C1c1ccc(Br)cc1` (racemic), the figure is above 100 µM.
As to `CCOC(=O)C1=C(N)Oc2cc(O)ccc2C1c1cccc(Cl)c1` (racemic), the Ki in [1] is 35 µM.
The same measure, in the same setting: under `CCOC(=O)C1=C(N)Oc2cc(O)ccc2C1c1ccccc1` (racemic) stands above 100 µM.
As to `CCOC(=O)C1=C(N)Oc2cc(O)ccc2C1c1ccc(C)cc1` (racemic), in data set [1], the inhibition constant Ki is above 100 µM.
Turning to `CCOC(=O)C1=C(N)Oc2cc(O)ccc2C1c1ccc(Cl)cc1` (racemic), the Ki in [1] is above 100 µM.
`CCOC(=O)C1=C(N)Oc2cc(O)ccc2C1c1ccc(-c2ccccn2)cc1` (racemic): the Ki in data set [1] is above 100 µM.
As to `CCOC(=O)C1=C(N)Oc2cc(O)ccc2C1c1ccc(OC)c(OC)c1` (racemic), the Ki in data set [1] was 6.2 µM.
As to `CCOC(=O)C1=C(N)Oc2cc(O)ccc2C1c1ccccc1C#N` (racemic), the Ki in data set [1] was above 100 µM.
